Data taken from ChEMBL document CHEMBL3352338, “Development and biological evaluation of potent and selective c-KIT(D816V) inhibitors” (J Med Chem, 2014).
Activity calls are given as the source filed them. The rule behind the calls is not given here.

Legend:
[1] = molecular target: Vascular endothelial growth factor receptor 1 (Homo sapiens) (UniProt P17948); assay: Inhibition of FLT1 (unknown origin) at 1 uM by KINOMEscanning assay relative to control; values are per cent of control
[2] = molecular target: BDNF/NT-3 growth factors receptor (Homo sapiens) (UniProt Q16620); assay: Inhibition of TRKB (unknown origin) at 1 uM by KINOMEscanning assay relative to control; values are per cent of control
[3] = molecular target: Fibroblast growth factor receptor 2 (Homo sapiens) (UniProt P21802); assay: Inhibition of FGFR2 (unknown origin) at 1 uM by KINOMEscanning assay relative to control; values are per cent of control
[4] = molecular target: T1, Inhibitor of nuclear factor kappa-B kinase subunit alpha (Homo sapiens) (UniProt O15111); assay: Inhibition of IKKalpha (unknown origin) at 1 uM by KINOMEscanning assay relative to control; values are per cent of control
T1 sequence (whole entry): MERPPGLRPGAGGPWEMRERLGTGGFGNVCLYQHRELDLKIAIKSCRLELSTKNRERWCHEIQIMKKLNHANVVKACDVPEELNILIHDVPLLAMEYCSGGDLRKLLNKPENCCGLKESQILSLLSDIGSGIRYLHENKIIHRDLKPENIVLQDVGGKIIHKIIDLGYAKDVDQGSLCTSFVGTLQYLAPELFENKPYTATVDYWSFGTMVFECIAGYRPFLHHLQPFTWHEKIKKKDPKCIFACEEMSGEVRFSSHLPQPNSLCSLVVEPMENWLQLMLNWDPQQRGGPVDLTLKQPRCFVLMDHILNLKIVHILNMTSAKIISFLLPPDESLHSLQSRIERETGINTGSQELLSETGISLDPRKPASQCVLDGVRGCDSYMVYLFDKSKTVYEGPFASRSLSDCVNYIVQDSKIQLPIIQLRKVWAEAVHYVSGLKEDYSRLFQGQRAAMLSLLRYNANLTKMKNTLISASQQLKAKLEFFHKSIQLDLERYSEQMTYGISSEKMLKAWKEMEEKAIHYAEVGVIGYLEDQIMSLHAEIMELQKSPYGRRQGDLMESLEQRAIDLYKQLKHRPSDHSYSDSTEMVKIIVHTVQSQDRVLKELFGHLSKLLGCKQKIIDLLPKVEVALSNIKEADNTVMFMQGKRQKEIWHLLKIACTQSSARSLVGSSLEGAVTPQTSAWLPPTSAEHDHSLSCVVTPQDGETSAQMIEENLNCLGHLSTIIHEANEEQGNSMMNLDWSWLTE

[5] = molecular target: T2, Serine/threonine-protein kinase 17A (Homo sapiens) (UniProt Q9UEE5); assay: Inhibition of DRAK1 (unknown origin) at 1 uM by KINOMEscanning assay relative to control; values are per cent of control
T2 sequence (whole entry): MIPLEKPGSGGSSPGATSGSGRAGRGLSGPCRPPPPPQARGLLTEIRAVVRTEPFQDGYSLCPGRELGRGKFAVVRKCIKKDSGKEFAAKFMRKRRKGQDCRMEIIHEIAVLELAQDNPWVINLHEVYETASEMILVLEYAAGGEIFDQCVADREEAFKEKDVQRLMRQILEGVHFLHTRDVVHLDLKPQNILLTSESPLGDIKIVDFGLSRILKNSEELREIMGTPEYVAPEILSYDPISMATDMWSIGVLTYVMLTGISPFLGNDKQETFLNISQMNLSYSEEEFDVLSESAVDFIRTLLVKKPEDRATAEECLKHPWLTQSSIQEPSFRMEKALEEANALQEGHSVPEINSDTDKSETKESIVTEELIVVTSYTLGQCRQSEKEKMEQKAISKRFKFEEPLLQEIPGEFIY

[6] = molecular target: RAC-beta serine/threonine-protein kinase (Homo sapiens) (UniProt P31751); assay: Inhibition of AKT2 (unknown origin) at 1 uM by KINOMEscanning assay relative to control; values are per cent of control
[7] = molecular target: Serine/threonine-protein kinase PAK 1 (Homo sapiens) (UniProt Q13153); assay: Inhibition of PAK1 (unknown origin) at 1 uM by KINOMEscanning assay relative to control; values are per cent of control
[8] = test system: Hepatocyte growth factor receptor (Homo sapiens), P08581 [M1250T]; assay: Inhibition of MET M1250T mutant (unknown origin) at 1 uM by KINOMEscanning assay relative to control; values are per cent of control
[9] = molecular target: Mast/stem cell growth factor receptor Kit (Homo sapiens, UniProt P10721); settings: 5 uM
[10] = molecular target: Phosphatidylinositol 4,5-bisphosphate 3-kinase catalytic subunit alpha isoform (Homo sapiens, UniProt P42336); assay: Inhibition of PI3Kalpha (unknown origin) at 1 uM by KINOMEscanning assay relative to control; values are per cent of control
[11] = test system: Serine/threonine-protein kinase B-raf (Homo sapiens), P15056 [V600E]; assay: Inhibition of BRAF V600E mutant (unknown origin) at 1 uM by KINOMEscanning assay relative to control; values are per cent of control
[12] = molecular target: Hepatocyte growth factor receptor (Homo sapiens) (UniProt P08581); assay: Inhibition of MET (unknown origin) at 1 uM by KINOMEscanning assay relative to control; values are per cent of control
[13] = molecular target: Cyclin-dependent kinase 9 (Homo sapiens) (UniProt P50750); assay: Inhibition of CDK9 (unknown origin) at 1 uM by KINOMEscanning assay relative to control; values are per cent of control
[14] = molecular target: Tyrosine-protein kinase JAK2 (Homo sapiens) (UniProt O60674); assay: Inhibition of JAK2 (unknown origin) at 1 uM by KINOMEscanning assay relative to control; values are per cent of control
[15] = Induction of apoptosis in human HMC-1.2 cells assessed as apoptotic cells at 1 uM after 48 hrs by TUNEL staining (reference value: 0.849%); type: functional
[16] = Cell cycle arrest in human HMC-1.2 cells assessed as accumulation at sub-G1 phase after 24 hrs by flow cytometric analysis; type: functional, cell-based
Outline: (§1)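 HMC-1.2 cells exposed to increasing concentrations for 24 h; cell cycle distribution (SubG1/G1 fraction) measured by flow cytometry.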

[17] = Induction of apoptosis in human HMC-1.2 cells assessed as apoptotic cells at 0.1 uM after 48 hrs by TUNEL staining (reference value: 0.849%); type: functional
[18] = Cell cycle arrest in human HMC-1.2 cells assessed as accumulation at G1 phase after 24 hrs by flow cytometric analysis; type: functional, cell-based
Outline: as §1

[19] = Induction of apoptosis in human HMC-1.2 cells assessed as apoptotic cells at 5 uM after 48 hrs by TUNEL staining (reference value: 0.849%); type: functional

RAC-beta serine/threonine-protein kinase (Homo sapiens), sequence (P31751 whole entry): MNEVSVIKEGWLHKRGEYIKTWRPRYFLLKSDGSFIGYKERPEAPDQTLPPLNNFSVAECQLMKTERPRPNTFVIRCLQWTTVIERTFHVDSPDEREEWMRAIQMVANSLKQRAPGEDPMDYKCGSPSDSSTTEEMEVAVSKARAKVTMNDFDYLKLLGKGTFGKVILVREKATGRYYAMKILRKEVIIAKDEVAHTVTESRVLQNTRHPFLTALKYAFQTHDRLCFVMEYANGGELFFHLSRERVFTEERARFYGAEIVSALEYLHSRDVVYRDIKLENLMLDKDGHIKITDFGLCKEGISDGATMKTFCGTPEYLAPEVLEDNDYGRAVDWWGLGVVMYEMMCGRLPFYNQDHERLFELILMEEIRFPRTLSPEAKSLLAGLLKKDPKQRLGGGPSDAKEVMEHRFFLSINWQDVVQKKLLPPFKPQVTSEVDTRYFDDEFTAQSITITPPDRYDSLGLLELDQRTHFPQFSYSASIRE
Vascular endothelial growth factor receptor 1 (Homo sapiens), sequence (P17948 whole entry): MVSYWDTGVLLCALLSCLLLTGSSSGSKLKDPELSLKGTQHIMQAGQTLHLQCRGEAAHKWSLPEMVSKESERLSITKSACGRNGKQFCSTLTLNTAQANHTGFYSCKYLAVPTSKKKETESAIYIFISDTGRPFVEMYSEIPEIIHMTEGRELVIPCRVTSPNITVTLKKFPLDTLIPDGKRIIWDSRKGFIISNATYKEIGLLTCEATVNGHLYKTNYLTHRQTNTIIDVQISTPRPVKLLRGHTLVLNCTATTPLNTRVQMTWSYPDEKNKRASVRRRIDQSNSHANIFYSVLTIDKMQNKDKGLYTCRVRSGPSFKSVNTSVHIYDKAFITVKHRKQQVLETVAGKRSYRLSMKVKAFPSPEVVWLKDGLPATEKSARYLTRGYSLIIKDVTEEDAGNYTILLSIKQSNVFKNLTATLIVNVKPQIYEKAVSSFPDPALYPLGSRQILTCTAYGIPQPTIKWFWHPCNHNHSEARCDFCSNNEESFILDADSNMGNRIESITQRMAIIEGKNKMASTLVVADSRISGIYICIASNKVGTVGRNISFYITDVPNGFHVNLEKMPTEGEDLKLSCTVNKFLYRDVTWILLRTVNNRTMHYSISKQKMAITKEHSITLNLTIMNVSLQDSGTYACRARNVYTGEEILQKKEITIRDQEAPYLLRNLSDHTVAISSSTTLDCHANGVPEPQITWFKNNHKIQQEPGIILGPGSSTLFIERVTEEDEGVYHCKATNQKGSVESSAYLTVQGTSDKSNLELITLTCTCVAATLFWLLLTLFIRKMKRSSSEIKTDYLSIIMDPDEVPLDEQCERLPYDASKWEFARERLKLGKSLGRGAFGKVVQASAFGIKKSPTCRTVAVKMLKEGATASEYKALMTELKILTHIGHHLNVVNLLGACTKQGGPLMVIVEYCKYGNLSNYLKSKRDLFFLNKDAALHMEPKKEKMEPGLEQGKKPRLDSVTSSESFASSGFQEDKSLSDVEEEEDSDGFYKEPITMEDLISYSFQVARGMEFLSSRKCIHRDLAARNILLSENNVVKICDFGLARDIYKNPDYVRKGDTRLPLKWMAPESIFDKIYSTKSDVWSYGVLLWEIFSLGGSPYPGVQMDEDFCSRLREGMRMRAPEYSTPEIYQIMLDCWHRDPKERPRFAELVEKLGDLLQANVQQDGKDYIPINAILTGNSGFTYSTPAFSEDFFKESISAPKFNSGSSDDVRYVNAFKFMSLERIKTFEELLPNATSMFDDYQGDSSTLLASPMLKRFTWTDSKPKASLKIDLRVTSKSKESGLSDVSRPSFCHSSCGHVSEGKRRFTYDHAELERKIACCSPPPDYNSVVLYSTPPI
Tyrosine-protein kinase JAK2 (Homo sapiens), sequence (O60674 whole entry): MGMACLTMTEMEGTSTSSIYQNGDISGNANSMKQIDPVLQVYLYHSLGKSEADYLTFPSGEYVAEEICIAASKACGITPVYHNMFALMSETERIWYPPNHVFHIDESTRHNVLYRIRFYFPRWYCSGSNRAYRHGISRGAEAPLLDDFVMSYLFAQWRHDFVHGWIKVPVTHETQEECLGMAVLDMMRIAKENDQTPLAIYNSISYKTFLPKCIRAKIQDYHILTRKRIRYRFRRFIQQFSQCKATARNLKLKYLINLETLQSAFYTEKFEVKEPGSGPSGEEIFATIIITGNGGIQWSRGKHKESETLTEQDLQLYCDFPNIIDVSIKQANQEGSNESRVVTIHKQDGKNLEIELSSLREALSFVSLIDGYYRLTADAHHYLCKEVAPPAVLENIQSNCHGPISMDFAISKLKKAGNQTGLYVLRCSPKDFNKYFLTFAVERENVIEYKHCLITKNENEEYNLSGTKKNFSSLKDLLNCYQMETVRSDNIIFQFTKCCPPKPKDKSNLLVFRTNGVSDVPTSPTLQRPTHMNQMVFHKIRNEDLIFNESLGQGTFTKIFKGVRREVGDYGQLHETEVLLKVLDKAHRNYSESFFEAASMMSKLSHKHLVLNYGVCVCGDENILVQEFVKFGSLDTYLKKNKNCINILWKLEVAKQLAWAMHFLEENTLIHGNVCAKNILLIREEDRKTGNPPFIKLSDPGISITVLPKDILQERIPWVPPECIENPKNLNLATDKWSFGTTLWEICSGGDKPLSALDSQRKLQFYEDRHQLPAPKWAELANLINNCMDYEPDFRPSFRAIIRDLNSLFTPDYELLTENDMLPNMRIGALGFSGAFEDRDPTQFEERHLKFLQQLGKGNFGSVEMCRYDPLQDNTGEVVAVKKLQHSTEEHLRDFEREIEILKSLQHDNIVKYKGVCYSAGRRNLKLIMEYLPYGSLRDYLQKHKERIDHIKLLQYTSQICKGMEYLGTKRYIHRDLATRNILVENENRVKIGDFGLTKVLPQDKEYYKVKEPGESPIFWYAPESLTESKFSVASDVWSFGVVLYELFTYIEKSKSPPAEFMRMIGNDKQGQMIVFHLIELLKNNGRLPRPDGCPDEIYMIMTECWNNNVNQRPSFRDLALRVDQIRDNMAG
Hepatocyte growth factor receptor (Homo sapiens), sequence (P08581 whole entry): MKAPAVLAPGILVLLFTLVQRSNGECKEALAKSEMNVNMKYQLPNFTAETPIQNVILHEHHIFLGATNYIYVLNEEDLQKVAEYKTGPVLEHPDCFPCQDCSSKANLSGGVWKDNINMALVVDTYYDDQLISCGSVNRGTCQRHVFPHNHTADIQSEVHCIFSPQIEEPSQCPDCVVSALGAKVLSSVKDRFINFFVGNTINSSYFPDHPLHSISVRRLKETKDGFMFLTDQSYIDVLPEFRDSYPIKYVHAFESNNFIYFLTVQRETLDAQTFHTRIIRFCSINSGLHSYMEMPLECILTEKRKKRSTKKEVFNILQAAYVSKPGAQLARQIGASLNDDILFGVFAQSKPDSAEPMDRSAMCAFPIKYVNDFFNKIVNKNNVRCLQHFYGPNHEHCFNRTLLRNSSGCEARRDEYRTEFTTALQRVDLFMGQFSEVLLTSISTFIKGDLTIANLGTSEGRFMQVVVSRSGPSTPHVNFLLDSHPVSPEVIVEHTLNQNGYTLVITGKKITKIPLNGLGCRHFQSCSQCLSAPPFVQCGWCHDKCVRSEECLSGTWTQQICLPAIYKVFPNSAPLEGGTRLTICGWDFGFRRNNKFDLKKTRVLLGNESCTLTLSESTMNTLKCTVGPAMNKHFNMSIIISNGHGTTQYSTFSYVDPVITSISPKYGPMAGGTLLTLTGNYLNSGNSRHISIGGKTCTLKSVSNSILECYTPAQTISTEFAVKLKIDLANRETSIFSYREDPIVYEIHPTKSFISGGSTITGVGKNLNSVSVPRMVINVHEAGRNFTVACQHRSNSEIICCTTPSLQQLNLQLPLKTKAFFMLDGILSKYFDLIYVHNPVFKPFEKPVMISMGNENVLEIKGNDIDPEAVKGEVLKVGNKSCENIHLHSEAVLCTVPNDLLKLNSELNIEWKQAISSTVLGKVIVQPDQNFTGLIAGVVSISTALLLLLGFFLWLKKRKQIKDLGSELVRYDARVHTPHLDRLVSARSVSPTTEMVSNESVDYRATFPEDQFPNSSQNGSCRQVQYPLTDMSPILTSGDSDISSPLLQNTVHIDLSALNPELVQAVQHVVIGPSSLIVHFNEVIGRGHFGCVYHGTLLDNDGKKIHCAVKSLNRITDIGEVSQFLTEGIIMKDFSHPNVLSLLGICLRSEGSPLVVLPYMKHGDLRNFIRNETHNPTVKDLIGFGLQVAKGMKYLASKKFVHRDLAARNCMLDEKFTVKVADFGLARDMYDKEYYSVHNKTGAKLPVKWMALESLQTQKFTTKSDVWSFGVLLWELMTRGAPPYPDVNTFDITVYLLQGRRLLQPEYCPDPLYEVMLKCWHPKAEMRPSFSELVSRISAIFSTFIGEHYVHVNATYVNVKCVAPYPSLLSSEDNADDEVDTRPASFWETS
Serine/threonine-protein kinase B-raf (Homo sapiens), P15056 [V600E], sequence (P15056 whole entry V600E): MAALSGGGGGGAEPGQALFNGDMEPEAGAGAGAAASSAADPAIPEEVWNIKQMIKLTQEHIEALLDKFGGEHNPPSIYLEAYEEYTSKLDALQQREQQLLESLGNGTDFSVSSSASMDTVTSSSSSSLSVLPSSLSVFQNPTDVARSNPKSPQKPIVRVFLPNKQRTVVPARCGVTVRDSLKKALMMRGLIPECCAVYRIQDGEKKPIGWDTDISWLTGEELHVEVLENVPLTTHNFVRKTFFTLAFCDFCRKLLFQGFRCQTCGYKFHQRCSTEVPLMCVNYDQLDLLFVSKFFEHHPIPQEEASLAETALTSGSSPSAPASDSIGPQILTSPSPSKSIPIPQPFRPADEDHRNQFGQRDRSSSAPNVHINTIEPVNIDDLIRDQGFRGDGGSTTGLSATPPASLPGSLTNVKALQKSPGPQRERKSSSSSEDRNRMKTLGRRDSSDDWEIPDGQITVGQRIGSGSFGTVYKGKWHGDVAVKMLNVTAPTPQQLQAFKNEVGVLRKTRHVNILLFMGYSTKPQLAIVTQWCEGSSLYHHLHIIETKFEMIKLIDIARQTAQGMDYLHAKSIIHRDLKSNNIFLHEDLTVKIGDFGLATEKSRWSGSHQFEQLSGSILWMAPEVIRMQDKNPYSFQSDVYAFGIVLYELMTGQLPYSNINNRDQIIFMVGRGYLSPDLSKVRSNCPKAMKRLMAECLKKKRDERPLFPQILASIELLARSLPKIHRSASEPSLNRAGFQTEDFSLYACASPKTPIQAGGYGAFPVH

COc1ccc(-c2cnc3[nH]cc(-c4ccc(OC)c(OC)c4)c3c2)cc1N
residual activity [1]: 43%
residual activity [2]: 16%
residual activity [3]: 100%
residual activity [4]: 26%
residual activity [5]: 2.4%
residual activity [6]: 100%
residual activity [7]: 88%
residual activity [8]: 51%
inhibition [9]: Active
residual activity [10]: 71%
residual activity [11]: 78%
residual activity [12]: 47%
residual activity [13]: 100%
residual activity [14]: 46%

COc1ccc(-c2cnc3[nH]cc(-c4ccc(OC)c(OC)c4)c3c2)cc1OC
residual activity [1]: 81%
Activity [15]: 13.3%
inhibition [16]: Dose-dependent effect
residual activity [2]: 36%
residual activity [3]: 100%
Activity [17]: 0.732%
residual activity [4]: 10%
residual activity [5]: 0.2%
residual activity [6]: 100%
residual activity [7]: 85%
residual activity [8]: 35%
inhibition [9]: Active
inhibition [18]: Dose-dependent effect
residual activity [10]: 66%
Activity [19]: 69.9%
residual activity [11]: 88%
residual activity [12]: 34%
residual activity [13]: 100%
residual activity [14]: 49%

COc1ccc(-c2c[nH]c3ncc(-c4cc(OC)c(OC)c(OC)c4)cc23)cc1OC
residual activity [1]: 75%
residual activity [2]: 45%
residual activity [3]: 100%
residual activity [4]: 70%
residual activity [5]: 0.95%
residual activity [6]: 100%
residual activity [7]: 83%
residual activity [8]: 86%
inhibition [9]: Active
residual activity [10]: 75%
residual activity [11]: 82%
residual activity [12]: 54%
residual activity [13]: 100%
residual activity [14]: 48%

COc1ccc(-c2c[nH]c3ncc(-c4ccc(C(=O)N5CCOCC5)c(N)c4)cc23)cc1OC
residual activity [1]: 56%
residual activity [2]: 17%
residual activity [3]: 89%
residual activity [4]: 2.2%
residual activity [5]: 0.25%
residual activity [6]: 97%
residual activity [7]: 87%
residual activity [8]: 53%
residual activity [10]: 100%
residual activity [11]: 66%
residual activity [12]: 54%
residual activity [13]: 100%
residual activity [14]: 3.2%

COc1cc(-c2c[nH]c3ncc(-c4cccc(N)c4)cc23)cc(OC)c1OC
residual activity [1]: 36%
residual activity [2]: 68%
residual activity [3]: 100%
residual activity [4]: 46%
residual activity [5]: 86%
residual activity [6]: 100%
residual activity [7]: 89%
residual activity [8]: 80%
inhibition [9]: Active
residual activity [10]: 71%
residual activity [11]: 34%
residual activity [12]: 35%
residual activity [13]: 83%
residual activity [14]: 78%
